Experimental data from different studies.
Each line is one published result; the experiments were not run side by side.
KCNA1: Potassium voltage-gated channel subfamily A member 1 (KCNA1, Homo sapiens, UniProt Q09470)

SMILES	target	test	test system	conditions	quantity	result
CCCN1C[C@H](CSC)C[C@@H]2c3cccc4[nH]cc(c34)C[C@H]21	KCNA1	ion current, inhibitor, patch clamp	–	10 µM	inhibition	19.6%
COc1cc(-c2cncc3c2CN(C)Cc2cc(N4CCNCC4)ccc2-3)cc(OC)c1OC	Serine/threonine-protein kinase N2 (PKN2, Homo sapiens, UniProt Q16513)	enzyme activity, inhibitor	–	1 µM	remaining activity	112%
C=CC(=O)N1CCC(COCC(=O)N2CCN(c3nc(-c4cnc(N)nc4C(F)F)nc(N4CCOC[C@@H]4C)n3)CC2)CC1	Casein kinase II subunit alpha' (CSNK2A2, Homo sapiens, UniProt P19784)	binding, competition with immobilised ligand	–	1 µM	remaining binding	88%
CC[C@H](C)[C@H](NC(=O)[C@H](CCC(N)=O)NC(=O)[C@H](CCCNC(=N)N)NC(=O)[C@H](CO)NC(=O)[C@H](Cc1c[nH]cn1)NC(=O)[C@@H]1CCCN1C(=O)[C@H](C)NC(=O)[C@H](CO)NC(=O)[C@H](CC(C)C)NC(=O)CNC(=O)[C@@H]1CCCN1C(=O)[C@H](CCC(N)=O)NC(=O)[C@H](CCC(N)=O)NC(=O)[C@H](CCCNC(=N)N)NC(=O)[C@H](CO)NC(=O)CNC(=O)[C@H](CO)NC(=O)[C@H](CO)NC(=O)[C@H](CCC(=O)O)NC(=O)[C@@H]1CCCN1C(=O)[C@@H]1CCCN1C(=O)[C@@H]1CCCN1C(=O)[C@H](CO)NC(=O)[C@H](CC(C)C)NC(=O)[C@H](CO)NC(=O)[C@@H](NC(=O)CN)[C@@H](C)O)C(=O)N1CCC[C@H]1C(=O)N[C@@H](C)C(=O)N1CCC[C@H]1C(=O)N[C@@H](CCC(N)=O)C(=O)NCC(=O)N[C@@H](C)C(=O)N[C@H](C(=O)N[C@@H](CC(C)C)C(=O)N[C@H](C(=O)N[C@@H](CCC(N)=O)C(=O)N[C@@H](CCCNC(=N)N)C(=O)N[C@@H](CCC(=O)O)C(=O)N[C@@H](CCCCN)C(=O)N[C@@H](CC(=O)O)C(=O)N[C@@H](CC(C)C)C(=O)N1CCC[C@H]1C(=O)N[C@@H](CC(N)=O)C(=O)N[C@@H](Cc1ccc(O)cc1)C(=O)N[C@@H](CC(N)=O)C(=O)N[C@@H](Cc1c[nH]c2ccccc12)C(=O)N[C@@H](CC(N)=O)C(=O)N[C@@H](CO)C(=O)N[C@@H](Cc1ccccc1)C(=O)NCC(=O)N[C@@H](CC(C)C)C(=O)N[C@@H](CCCNC(=N)N)C(=O)N[C@@H](Cc1ccccc1)C(N)=O)C(C)C)C(C)C	KiSS-1 receptor (KISS1R, Homo sapiens, UniProt Q969F8, K305A)	inositol phosphate, agonist	HEK293	–	Emax	83.8%
CC(C)NCC(O)COc1cccc2ccccc12 (stereo not shown)	KCNA1	ion current, inhibitor, patch clamp	–	3 µM	inhibition	4.83%
O=C(O)CNc1cccc(CN(Cc2ccc(-n3cccn3)cc2)S(=O)(=O)c2cccnc2)n1	Prostaglandin E2 receptor EP2 subtype (PTGER2, Homo sapiens, UniProt P43116)	ligand displacement, radioligand	–	10 µM	inhibition	95%
CC(=O)c1c(C)c2cnc(Nc3ccc(N4CCNCC4)cn3)nc2n(C2CCCC2)c1=O	Cyclin-dependent kinase 3 (CDK3, Homo sapiens, UniProt Q00526)	enzyme activity, inhibitor, ADP detection	–	1 µM	activity vs control	90%
Cc1nnc(SCC2=C(C(=O)O)N3C(=O)[C@@H](NC(=O)Cn4cnnn4)[C@H]3SC2)s1	KCNA1	ion current, inhibitor, patch clamp	–	3 µM	inhibition	4.29%
CNc1ncc2c(/C=C/C(=O)N3CCC(OC)CC3)nn(Cc3cccc(C(F)(F)F)c3)c2n1	Tyrosine-protein kinase Tec (TEC, Homo sapiens, UniProt P42680)	enzyme activity, inhibitor, radiometric	–	1 µM	remaining activity	76%
Cc1cc([C@@H](C)Nc2ccccc2C(=O)O)c2nc(N3CCC(F)(F)CC3)c(C#N)c(=O)n2c1	Insulin receptor (INSR, Homo sapiens, UniProt P06213)	binding, competition with immobilised ligand	–	1 µM	remaining binding	100%
